These results are taken from PMC3263826 (ACS medicinal chemistry letters, 2011).

Data set [1] has as its target T1, human MAO A (Homo sapiens, UniProt P21397).
T1 sequence (P21397 1-527): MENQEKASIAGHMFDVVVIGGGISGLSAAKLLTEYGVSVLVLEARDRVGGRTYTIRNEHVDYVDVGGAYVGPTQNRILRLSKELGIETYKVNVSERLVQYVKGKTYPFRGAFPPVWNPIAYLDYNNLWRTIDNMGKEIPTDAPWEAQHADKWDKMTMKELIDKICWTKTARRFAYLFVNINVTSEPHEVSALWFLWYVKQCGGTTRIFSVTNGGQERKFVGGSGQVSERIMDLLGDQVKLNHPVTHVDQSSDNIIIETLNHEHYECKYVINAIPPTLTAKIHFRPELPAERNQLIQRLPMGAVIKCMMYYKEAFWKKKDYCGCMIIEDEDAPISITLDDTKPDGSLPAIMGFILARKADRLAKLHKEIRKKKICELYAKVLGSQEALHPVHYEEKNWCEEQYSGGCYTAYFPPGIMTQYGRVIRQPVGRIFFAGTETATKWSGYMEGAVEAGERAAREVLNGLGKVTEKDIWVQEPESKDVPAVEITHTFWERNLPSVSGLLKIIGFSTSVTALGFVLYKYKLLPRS
In words: Inhibition of purified recombinant human MAO A. Type of data set: biochemical. To be noted: for inhibition pattern with MAO A: species not given.

Data set [2] concerns the target T2, rat MAO A (Rattus norvegicus, UniProt P21396).
T2 sequence (P21396 1-526): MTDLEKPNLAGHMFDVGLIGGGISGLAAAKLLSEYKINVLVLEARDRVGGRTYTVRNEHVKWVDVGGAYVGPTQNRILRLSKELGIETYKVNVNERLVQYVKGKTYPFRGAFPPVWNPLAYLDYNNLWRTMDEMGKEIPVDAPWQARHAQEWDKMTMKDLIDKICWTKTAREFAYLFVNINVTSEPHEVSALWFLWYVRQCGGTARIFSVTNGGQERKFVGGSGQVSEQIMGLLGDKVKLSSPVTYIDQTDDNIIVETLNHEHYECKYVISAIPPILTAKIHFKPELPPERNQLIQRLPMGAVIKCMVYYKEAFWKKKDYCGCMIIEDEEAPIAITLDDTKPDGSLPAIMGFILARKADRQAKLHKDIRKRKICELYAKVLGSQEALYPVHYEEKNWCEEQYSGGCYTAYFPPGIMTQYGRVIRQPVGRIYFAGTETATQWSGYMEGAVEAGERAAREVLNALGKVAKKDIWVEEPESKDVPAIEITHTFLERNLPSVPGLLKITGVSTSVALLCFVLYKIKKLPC
Nature of the data set: Inhibition of purified recombinant rat MAO A. Type of data set: biochemical. To be noted: accessible concentration range (~100 μM).

The target of data set [3] is T3, human MAO B (Homo sapiens, UniProt P27338).
T3 sequence (P27338 1-520): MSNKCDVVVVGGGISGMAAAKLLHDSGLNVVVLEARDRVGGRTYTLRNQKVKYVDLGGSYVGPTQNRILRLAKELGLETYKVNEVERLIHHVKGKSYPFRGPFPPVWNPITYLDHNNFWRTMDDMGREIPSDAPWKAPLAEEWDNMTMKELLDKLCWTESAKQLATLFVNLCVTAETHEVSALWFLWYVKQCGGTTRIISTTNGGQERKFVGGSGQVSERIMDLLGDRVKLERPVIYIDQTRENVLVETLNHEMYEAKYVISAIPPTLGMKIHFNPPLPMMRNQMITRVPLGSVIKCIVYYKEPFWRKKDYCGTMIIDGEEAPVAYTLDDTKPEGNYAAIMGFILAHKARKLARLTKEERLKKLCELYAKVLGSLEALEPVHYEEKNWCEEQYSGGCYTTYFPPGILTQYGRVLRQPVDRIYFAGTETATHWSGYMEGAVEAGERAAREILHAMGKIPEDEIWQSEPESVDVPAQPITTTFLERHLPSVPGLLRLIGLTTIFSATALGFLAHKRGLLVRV
Nature of the data set: Inhibition of purified recombinant human MAO B. It counts as biochemical. To be noted: for inhibition pattern with MAO B: species not given.

Data set [4] addresses human histone demethylase LSD1 (Homo sapiens, UniProt O60341). Nature of the data set: Inhibition of human histone demethylase LSD1. Type of data set: biochemical. To be noted: concentrations up to 100 μM. The procedure, abridged: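 Enzyme is recombinant human LSD1 purified as a complex with CoREST. Test compound was assayed at concentrations up to 100 μM.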
For data set [5], the system named is MPTP-mouse model for Parkinson's disease. To be noted: cited from earlier work.
The conditions of data set [6]: cited from earlier work.

For `CCc1ccc(CCOc2ccc(CC3SC(=O)NC3=O)cc2)nc1` (centres unmarked) [Pioglitazone, pioglitazone], the “inhibitory activity against human MAO A” value in data set [1] (accessible concentration range (~100 μM)) is “does not exhibit any inhibitory activity”. Besides, the “inhibitory activity against rat MAO A” value in data set [2] was “does not exhibit any inhibitory activity”. The “inhibition pattern with MAO B” value in data set [3] was “competitively”. Moreover, in data set [4], the “inhibition of LSD1” value is “No inhibition”. The “neuroprotection in MPTP-mouse model” value in data set [5] is listed as “effective neuroprotectant”. Besides, in data set [6] (monkey, in vivo), the “brain (therapeutic neuroprotective) concentration” value was ~ 0.14 μM. Besides, in data set [6] (monkeys with induced symptoms characteristic of Parkinson's disease), the plasma concentration is ~ 4.9 μM.

Consider `Cc1c(C)c2c(c(C)c1O)CCC(C)(COc1ccc(CC3SC(=O)NC3=O)cc1)O2` (centres unmarked) [Troglitazone, troglitazone], for which the “inhibition pattern with MAO A” value in data set [1] is “non-competitive”. Moreover, the “inhibition pattern with MAO B” value in data set [3] is reported as “non-competitive”.

Regarding `CN(CCOc1ccc(CC2SC(=O)NC2=O)cc1)c1ccccn1` (centres unmarked) [Rosiglitazone, rosiglitazone], the “inhibition pattern with MAO A” value in data set [1] was “competitively”. Further, the “substrate of MAO A” value in data set [1] (time course of hours) is listed as “very slow substrate”. Further, in data set [3], the “inhibition pattern with MAO B” value was “competitively”. Moreover, the “substrate of MAO B” value in data set [3] (time course of hours) is given as “very slow substrate”. For the same compound, in data set [4], the “inhibition of LSD1” value is reported as “No inhibition”.
